Measurements gathered from unrelated publications.
Protocols differ between the studies behind these lines.
Cell line: PC-9
Read-out: cell growth or viability
Time: 72 h

| Compound | test | setting | quantity | result |
| --- | --- | --- | --- | --- |
| COc1ccc(N(Cc2nc(-c3ccc(F)cc3)cs2)C(=O)CCCCCC(=O)NO)cc1 | MTT | – | IC50 | 0.73 µM |
| CCCCNC(=O)Nc1nc2cc(-c3ccc4ncn(Cc5ccccc5)c(=O)c4c3)ccc2s1 | MTT | – | IC50 | > 20 µM |
| Cc1ccccc1Cn1cc(-c2cccc(NC(=O)Nc3ccc(F)cc3)c2)nn1 | CCK-8 | 20 µM | viability | 88.9% |
| O=C(NCc1cn(Cc2ccc(Cl)cc2)nn1)Nc1ccccc1Br | CCK-8 | 20 µM | viability | 94.5% |
| COc1ccc(NC(=O)NCc2cn(Cc3ccccc3C)nn2)cc1 | CCK-8 | 20 µM | viability | 94.4% |
| O=C(Nc1ccc(Cl)cc1)Nc1ccc(-c2cn(Cc3ccc(Cl)cc3)nn2)cc1 | CCK-8 | 50 µM | viability | 81.3% |
| COc1ccc(N(Cc2csc(-c3ccc(Br)cc3)n2)C(=O)CCCCCC(=O)NO)cc1 | MTT | – | IC50 | 1.86 µM |
| O=C(Nc1nc2cc(-c3ccc4ncn(Cc5ccccc5)c(=O)c4c3)ccc2s1)c1ccccc1 | MTT | – | IC50 | > 20 µM |
| O=C(Nc1ccc(Cl)cc1)Nc1ccc(-c2cn(Cc3ccc(Br)cc3)nn2)cc1 | CCK-8 | 50 µM | viability | 80.4% |
| COc1ccc(NC(=O)Nc2nc3cc(-c4ccc5ncn(CCN6CCOCC6)c(=O)c5c4)ccc3s2)cc1 | MTT | – | IC50 | > 20 µM |
| COc1ccc(NC(=O)Nc2ccc(-c3cn(Cc4ccc(Br)cc4)nn3)cc2)cc1 | CCK-8 | 50 µM | viability | 96.4% |
| COc1ccc(C(=O)Nc2nc3cc(-c4ccc5ncn(Cc6ccccc6)c(=O)c5c4)ccc3s2)cc1 | MTT | – | IC50 | > 20 µM |
| COc1ccc(NC(=O)Nc2ccc(-c3cn(Cc4ccc(C)cc4)nn3)cc2)cc1 | CCK-8 | 50 µM | viability | 96% |
| O=C(Nc1cccc(-c2cn(Cc3ccc(Br)cc3)nn2)c1)Nc1ccccc1Br | CCK-8 | 20 µM | viability | 128% |
| COc1ccc(NC(=O)NCc2cn(Cc3ccc(Br)cc3)nn2)cc1 | CCK-8 | 20 µM | viability | 100% |
| O=C(NCc1cn(Cc2ccc(Cl)cc2)nn1)Nc1ccc(Cl)cc1 | CCK-8 | 20 µM | viability | 83.2% |
| CC(C)CCn1cnc2ccc(-c3ccc4sc(NC(=O)Nc5ccc(F)cc5)nc4c3)cc2c1=O | MTT | – | IC50 | 9.09 µM |
| O=C(Nc1cccc(-c2cn(Cc3ccc(Cl)cc3)nn2)c1)Nc1ccccc1Br | CCK-8 | 50 µM | viability | 107% |
| COc1ccc(NC(=O)NCc2cn(Cc3ccc(C)cc3)nn2)cc1 | CCK-8 | 20 µM | viability | 105% |
| COc1cccc(NC(=O)Nc2nc3cc(-c4ccc5ncn(CCN(C)C)c(=O)c5c4)ccc3s2)c1 | MTT | – | IC50 | 5.24 µM |
